In ChEMBL document CHEMBL1177870, “Multiple toxin production in the cyanobacterium microcystis: isolation of the toxic protease inhibitor cyanopeptolin 1020” (J Nat Prod, 2010):
Activity calls are given as the source filed them. The calls are words filed in the database; no cut-off is given here.

What was measured:
[1] = Inhibition of bovine trypsin; parameters: species or system Bos taurus
Summary of the method: (§1)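 Fluorogenic kinetic assay. Protease and inhibitor preincubated at RT for 30 min before substrate was added. Read at ex 355/em 480 nm every 30 s for 1 h. Initial rates were taken by linear regression, and fractional activity was the inhibited rate over the uninhibited blank rate.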

[2] = target: T1, Prothrombin (Homo sapiens, UniProt P00734); assay: Inhibition of thrombin; summary of the method: as §1
[3] = target: T2, Urokinase-type plasminogen activator (Homo sapiens, UniProt P00749); assay: Inhibition of human LMW urokinase; summary of the method: as §1
[4] = target: T3, Tissue-type plasminogen activator (Homo sapiens, UniProt P00750); assay: Inhibition of human tissue plasminogen activator; summary of the method: as §1
Target sequence in this assay (P00750 whole entry): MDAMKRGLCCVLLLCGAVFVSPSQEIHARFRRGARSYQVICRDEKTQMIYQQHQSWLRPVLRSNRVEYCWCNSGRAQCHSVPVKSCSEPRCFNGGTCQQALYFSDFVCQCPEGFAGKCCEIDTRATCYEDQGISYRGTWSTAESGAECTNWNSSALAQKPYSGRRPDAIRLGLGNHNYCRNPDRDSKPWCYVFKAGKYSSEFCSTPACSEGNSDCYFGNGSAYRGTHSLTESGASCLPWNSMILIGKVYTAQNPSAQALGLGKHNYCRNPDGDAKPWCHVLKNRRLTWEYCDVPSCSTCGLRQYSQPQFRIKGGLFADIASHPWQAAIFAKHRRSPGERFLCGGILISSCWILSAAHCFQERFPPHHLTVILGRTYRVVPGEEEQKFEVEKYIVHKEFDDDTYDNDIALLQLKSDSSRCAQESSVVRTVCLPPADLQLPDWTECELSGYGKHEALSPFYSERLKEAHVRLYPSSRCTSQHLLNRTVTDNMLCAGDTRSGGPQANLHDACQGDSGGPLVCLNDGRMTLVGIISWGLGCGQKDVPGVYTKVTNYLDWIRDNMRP

[5] = target: Plasminogen (Homo sapiens, UniProt P00747); assay: Inhibition of plasmin; summary of the method: as §1
[6] = Toxicity in Thamnocephalus platyurus after 24 hrs by acute toxicity assay; assay type: organism-based; details: in vivo
Summary of the method: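 Thamnocephalus platyurus instar II–III larvae hatched from cysts were exposed in multiwell plates for 24 h to six concentrations from 0.1 to 100 µM of highly purified compound, with 20–30 animals per concentration. LC50 was obtained by nonlinear regression.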

[7] = target: T1, Prothrombin; assay: Inhibition of thrombin at < 2.5 uM; summary of the method: as §1
[8] = target: Coagulation factor XI (Homo sapiens, UniProt P03951); assay: Inhibition of factor 11a; summary of the method: as §1
[9] = Inhibition of human kallikrein; summary of the method: as §1
[10] = Inhibition of chymotrypsin; summary of the method: as §1
[11] = Inhibition of trypsin; summary of the method: as §1
[12] = target: T3, Tissue-type plasminogen activator; assay: Inhibition of human tissue plasminogen activator at < 2.5 uM; summary of the method: as §1
Target sequence in this assay (P00750 36-562 limits assumed): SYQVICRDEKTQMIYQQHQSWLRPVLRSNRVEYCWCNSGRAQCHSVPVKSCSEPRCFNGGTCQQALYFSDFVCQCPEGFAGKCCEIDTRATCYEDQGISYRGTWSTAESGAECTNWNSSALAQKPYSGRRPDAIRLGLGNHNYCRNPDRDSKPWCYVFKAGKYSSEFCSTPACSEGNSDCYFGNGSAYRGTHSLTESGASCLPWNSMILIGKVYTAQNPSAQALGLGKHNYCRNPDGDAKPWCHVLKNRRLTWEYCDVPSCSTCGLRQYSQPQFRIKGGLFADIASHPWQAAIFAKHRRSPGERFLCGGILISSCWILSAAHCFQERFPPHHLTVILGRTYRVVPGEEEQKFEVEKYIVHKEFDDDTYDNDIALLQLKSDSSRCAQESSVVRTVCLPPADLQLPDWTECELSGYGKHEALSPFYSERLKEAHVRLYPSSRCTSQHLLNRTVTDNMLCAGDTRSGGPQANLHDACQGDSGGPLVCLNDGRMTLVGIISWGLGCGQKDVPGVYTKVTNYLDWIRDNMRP

[13] = target: T2, Urokinase-type plasminogen activator; assay: Inhibition of human LMW urokinase at < 2.5 uM; summary of the method: as §1

Sequence of Coagulation factor XI (P03951 19-387 limits assumed): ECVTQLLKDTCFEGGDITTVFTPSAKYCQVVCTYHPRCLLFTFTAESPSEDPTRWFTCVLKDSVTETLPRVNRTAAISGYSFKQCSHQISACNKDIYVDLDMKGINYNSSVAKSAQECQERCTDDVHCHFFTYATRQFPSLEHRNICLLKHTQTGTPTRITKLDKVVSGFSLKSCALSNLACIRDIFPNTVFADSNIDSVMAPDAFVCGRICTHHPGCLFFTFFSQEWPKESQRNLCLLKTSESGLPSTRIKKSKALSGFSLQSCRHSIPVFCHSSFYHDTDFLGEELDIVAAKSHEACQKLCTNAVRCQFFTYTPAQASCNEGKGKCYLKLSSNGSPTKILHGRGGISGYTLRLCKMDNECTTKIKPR
Sequence of Coagulation factor XI (P03951 388-625 limits assumed): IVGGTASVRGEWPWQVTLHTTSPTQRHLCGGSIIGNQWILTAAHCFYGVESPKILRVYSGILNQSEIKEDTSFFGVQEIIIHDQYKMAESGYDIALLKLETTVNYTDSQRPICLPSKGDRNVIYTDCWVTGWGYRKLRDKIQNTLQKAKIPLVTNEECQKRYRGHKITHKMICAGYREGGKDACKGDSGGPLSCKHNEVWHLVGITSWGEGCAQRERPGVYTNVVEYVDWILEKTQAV
Sequence of Plasminogen (P00747 97-580 limits assumed): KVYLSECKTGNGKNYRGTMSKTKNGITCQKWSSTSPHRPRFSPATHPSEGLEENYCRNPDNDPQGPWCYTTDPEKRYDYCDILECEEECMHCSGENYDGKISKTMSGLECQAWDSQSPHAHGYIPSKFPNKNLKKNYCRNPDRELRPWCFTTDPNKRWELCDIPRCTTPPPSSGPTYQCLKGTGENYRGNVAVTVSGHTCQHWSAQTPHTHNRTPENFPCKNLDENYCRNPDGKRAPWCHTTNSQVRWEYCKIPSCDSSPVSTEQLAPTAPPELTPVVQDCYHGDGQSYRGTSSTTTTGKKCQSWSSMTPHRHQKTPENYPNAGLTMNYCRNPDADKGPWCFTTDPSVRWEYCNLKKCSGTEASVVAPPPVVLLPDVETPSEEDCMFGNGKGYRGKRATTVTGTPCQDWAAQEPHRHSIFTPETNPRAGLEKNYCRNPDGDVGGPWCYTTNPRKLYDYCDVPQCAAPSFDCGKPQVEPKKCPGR
Sequence of Plasminogen (P00747 581-810 limits assumed): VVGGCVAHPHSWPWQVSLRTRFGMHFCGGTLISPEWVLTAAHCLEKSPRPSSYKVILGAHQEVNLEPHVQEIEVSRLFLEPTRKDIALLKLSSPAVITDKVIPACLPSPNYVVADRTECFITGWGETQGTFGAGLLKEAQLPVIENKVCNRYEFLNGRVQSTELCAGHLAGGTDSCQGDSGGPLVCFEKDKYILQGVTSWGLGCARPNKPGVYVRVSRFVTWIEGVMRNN

Row | SMILES | IC50 [1] | IC50 [2] | IC50 [3] | IC50 [4] | IC50 [5] | LC50 at 24 h [6] | inhibition [7] | IC50 [8] | IC50 [9] | IC50 [10] | IC50 [11] | inhibition [12] | inhibition [13]
1 | CC(C)C[C@@H](NC(=O)[C@H](O)COS(=O)(=O)O)C(=O)N[C@@H]1C(=O)N[C@@H](CCCNC(=N)N)C(=O)N[C@H]2CC[C@@H](O)N(C2=O)[C@@H](CC(C)C)C(=O)N(C)[C@@H](Cc2ccc(O)cc2)C(=O)N[C@@H](C(C)C)C(=O)O[C@@H]1C | 10 nM |  |  |  |  |  |  |  |  |  |  |  | 
2 | CCCCCC(=O)N[C@@H](CCC(=O)O)C(=O)N[C@@H]1C(=O)N[C@@H](CCCNC(=N)N)C(=O)N[C@H]2CC[C@@H](O)N(C2=O)[C@@H](Cc2ccccc2)C(=O)N(C)[C@@H](Cc2ccc(O)cc2)C(=O)N[C@@H](C(C)C)C(=O)O[C@@H]1C [CYANOPEPTOLIN 1020] |  | > 2500 nM | > 605000 nM | > 2500 nM | 490 nM | 8800 nM | inactive | 3.9 nM | 4.5 nM | 1800 nM | 0.67 nM | inactive | inactive
